Screens: PubChem BioAssay, several laboratories
S100A4 MyoIIA – blocks human S100A4 binding to myosin IIA peptide; P26447; S100A4/TAMRA-MyoIIA peptide fluorescence polarization; inhibition, % at 10.7 µM; 360,000 compounds, 0.14% hits;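 active = mean inhibition of at least 70% across replicates, with every replicate also reaching that level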
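Material: S100A4 monomer (human). Medium: Calcium-containing HEPES buffer, pH 7.2. Probe or stimulus: labelled myosin peptide probe, 5 nM. Compound dosing: one concentration per compound. Timing: polarization read 5 min after assay mix addition, stable 5–60 min. Benchmarks: DMSO as neutral control, TFP as positive control.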
PKA-R2B activ – PKA-R2B complex activation | 340,000 compounds, 0.079% hits | P22694+P31323 | PKA-R2B holoenzyme dissociation, Cy5-IP20 fluorescence polarization; R2B truncated from residue 108, S112A mutant; 0% DMSO only, 100% 113 µM cGMP | activation, % at 11.4 µM;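 active = activation above a cutoff set at the mean over all compounds plus 3 SD, cut at about 18% in these data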;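 also: higher means more holoenzyme dissociation and a rise in polarization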
Target sequence (P31323 whole entry, looked up, other chains not shown, the tested form may be a part): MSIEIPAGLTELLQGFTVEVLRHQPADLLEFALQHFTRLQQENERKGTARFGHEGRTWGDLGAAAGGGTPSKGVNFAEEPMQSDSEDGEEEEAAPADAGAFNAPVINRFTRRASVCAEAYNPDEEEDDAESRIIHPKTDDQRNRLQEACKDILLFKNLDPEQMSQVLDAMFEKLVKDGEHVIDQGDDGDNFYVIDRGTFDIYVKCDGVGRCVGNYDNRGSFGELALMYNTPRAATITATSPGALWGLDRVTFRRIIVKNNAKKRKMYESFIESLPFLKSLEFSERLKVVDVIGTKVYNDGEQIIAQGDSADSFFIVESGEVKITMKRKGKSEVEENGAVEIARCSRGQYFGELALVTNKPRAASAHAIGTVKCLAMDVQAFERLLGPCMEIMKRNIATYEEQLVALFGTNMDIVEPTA
CRFR2-BP antag – CRF-BP/CRF-R2 complex antagonism; HEK293 CRF-R2/CRF-BP, CRF-induced calcium fluorescence; inhibition, % at 11.8 µM; 350,000 compounds, 0.59% hits;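 active = inhibition of the ligand-induced calcium signal above about 50% at the single tested concentration, limit read from the data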
PKA-R1A activ – activators of PKA-R1A complex; P00514+P68181; PKA-R1A dissociation, Cy5-IP20 fluorescence polarization; scaled: DMSO 0%, 113 µM cGMP 100%; activation, % at 11.4 µM; 340,000 compounds, 0.083% hits; AID 504707;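 active = percent activation above the mean of all tested compounds plus 3 SD, cut at about 19% in these data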;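 also: higher means more PKAc released from R1A so a rise in polarization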
SIRT5 block – blocks human SIRT5 desuccinylation of peptide. Purified SirT5, succinyl-peptide AMC, trypsin-coupled fluorescence. AID 652115. 330,000 compounds, 1.1% hits. Q9NXA8. inhibition, % at 15 µM; in the data active = inhibition above about 15%
A number is an active result; – = inactive; · = no result shown; ! = not confirmed by another sample. A selection: hits, their analogues and other compounds. The true share with any hit is near 1.5%.

SMILES | S100A4 MyoIIA | PKA-R2B activ | CRFR2-BP antag | PKA-R1A activ | SIRT5 block
COCC(=O)N1[C@H](CO)[C@H]2c3ccccc3N(C(=O)c3ccccc3)C[C@H]21 | – | · | · | · | –
COc1ccc(C#Cc2ccc3c(c2)O[C@H](CN(C)S(=O)(=O)c2ccccc2F)[C@@H](C)CN([C@@H](C)CO)S3(=O)=O)cc1 | – | · | · | · | 15
CCC(=O)N1C[C@@H](C)[C@@H](OC)CN(C)C(=O)c2cc(NC(=O)CC(F)(F)F)ccc2OC[C@@H]1C | – | · | · | · | 21
COc1ccc(Cl)cc1C(=O)NNC(=S)NC(=O)c1ccc(F)c(F)c1 | · | – | 62 | – | ·
CO[C@@H]1CN(C)C(=O)c2cc(NS(C)(=O)=O)ccc2OC[C@@H](C)N(S(=O)(=O)CC(F)(F)F)C[C@H]1C | – | · | · | · | –
Cc1ccc(NC(=O)CCC(=O)c2cccs2)cc1F | – | – | – | – | 101.4
CN(Cc1ccncn1)C(=O)C1CCC(=O)N(Cc2cccc(C(F)(F)F)c2)C1 (stereo not drawn) | – | – | – | – | –
Cc1noc(C)c1S(=O)(=O)N(C)C[C@H]1Oc2ccc(NC(=O)CCCCCC(=O)Nc3ccccc3N)cc2CC(=O)N([C@@H](C)CO)C[C@H]1C | – | · | · | · | –
C[C@H]1CN([C@@H](C)CO)C(=O)Cc2cc(NC(=O)Nc3ccc(F)cc3)ccc2O[C@@H]1CN(C)S(C)(=O)=O | – | · | · | · | 17.8
O=C(NCC[C@@H]1CC[C@H](NS(=O)(=O)c2cccc(F)c2)[C@@H](CO)O1)C1CCCC1 | – | · | · | · | –
O=C(ON=C1CCN(c2ccc([N+](=O)[O-])cc2)CC1)c1ccccc1 | · | – | 64.3 | – | ·
COc1ccccc1-c1ccc2c(c1)O[C@H](CN(C)C(C)=O)[C@@H](C)CN([C@@H](C)CO)S2(=O)=O | 122.8 | · | · | · | –
CNC(=O)C[C@@H]1CC[C@@H]2[C@H](COc3ccc(NC(=O)c4cc(F)cc(F)c4)cc3C(=O)N2C)O1 | – | · | · | · | 16
Cc1ccc(S(=O)(=O)NCC[C@H]2CC[C@@H](NC(=O)Nc3cccc(F)c3)[C@H](CO)O2)cc1 | – | · | · | · | –
Cc1ccc(C(=O)NCc2cccnc2)o1 | – | – | 84 | – | –
COc1ccc(NC(=O)C(=O)Nc2cccc3cccnc23)cc1OC | – | – | – | – | –
COc1cc(CN(C(=O)c2ccco2)c2ccc(C)cc2)ccc1O | · | – | – | – | ·
COc1ccc(S(=O)(=O)Nc2ccc3c(c2)C(=O)N([C@@H](C)CO)C[C@@H](C)[C@@H](CN(C)S(=O)(=O)c2ccc(C)cc2)OCCCC[C@H](C)O3)cc1 | – | · | · | · | –
C[C@H](NC(=O)C[C@@H]1CC[C@H]2[C@@H](COC[C@@H](O)CN2Cc2ccc(C(F)(F)F)cc2)O1)c1ccccc1 | – | · | · | · | 17
C[C@@H]1CCCCO[C@@H](CN(C)S(=O)(=O)c2cn(C)cn2)[C@@H](C)CN([C@H](C)CO)C(=O)c2cc(NS(=O)(=O)c3ccccc3)ccc2O1 | – | · | · | · | –
COc1ccc(NC(=O)N(C)C[C@H]2Oc3cc(C#CCC(C)C)ccc3S(=O)(=O)N([C@H](C)CO)C[C@@H]2C)cc1 | – | · | · | · | 26
COc1ccc(S(=O)(=O)Nc2ccc3c(c2)C(=O)N([C@@H](C)CO)C[C@@H](C)[C@H](CN(C)S(=O)(=O)c2ccc(Cl)cc2)OCCCC[C@H](C)O3)cc1 | – | · | · | · | –
COc1ccc(Cl)cc1C(=O)NNC(=O)COC(=O)c1cccs1 | – | – | 104 | – | –
O=C(c1ccncc1)N1C[C@@H]2[C@H](c3ccccc31)[C@@H](CO)N2C(=O)Nc1ccc(F)cc1 | – | · | · | · | –
Cc1cccc(OCC(=O)NNC(=O)C2CCCCC2C(=O)O)c1 (stereo not drawn) | – | – | – | – | 37
O=C(Nc1ccccc1F)N1CCCCN2[C@H](CO)[C@H](c3ccc(/C=C/c4ccccc4)cc3)[C@H]2C1 | · | · | · | · | –
O=C(N=C1SC2CS(=O)(=O)CC2N1c1ccccc1F)C1CCCCC1 (stereo not drawn) | – | – | – | – | –
COc1ccc(S(=O)(=O)Nc2ccc3c(c2)C(=O)N([C@H](C)CO)C[C@@H](C)[C@@H](CN(C)S(=O)(=O)c2ccc(Cl)cc2)O3)cc1 | – | – | – | – | 20
CC(C)NC(=O)Nc1ccc2c(c1)C(=O)N([C@H](C)CO)C[C@H](C)[C@H](CN(C)S(=O)(=O)c1ccc(Cl)cc1)O2 | – | · | · | · | –
CCN1CCN(Cc2nnc(-c3ccccc3)o2)CC1 | – | – | – | – | –
